Source: ChEMBL document CHEMBL5678799 (Biochem J, 2009)
Activity calls are given as the source filed them. The rule behind the calls is not given here.

What was measured:
[1] = target: Calcium/calmodulin-dependent protein kinase kinase 2 (Homo sapiens) (UniProt Q96RR4); assay: Inhibition of recombinant human N-terminal GST-tagged CAMKKbeta (1 to 541 residues) expressed in Escherichia coli assessed as remaining activity at 10 uM using DGEFLRTSCGSPNYAARRR as substrate incubated for 30 mins in presence of [gamma-33P]ATP by filter binding method relative to control
Calcium/calmodulin-dependent protein kinase kinase 2 (Homo sapiens), sequence (Q96RR4 2-588 limits assumed): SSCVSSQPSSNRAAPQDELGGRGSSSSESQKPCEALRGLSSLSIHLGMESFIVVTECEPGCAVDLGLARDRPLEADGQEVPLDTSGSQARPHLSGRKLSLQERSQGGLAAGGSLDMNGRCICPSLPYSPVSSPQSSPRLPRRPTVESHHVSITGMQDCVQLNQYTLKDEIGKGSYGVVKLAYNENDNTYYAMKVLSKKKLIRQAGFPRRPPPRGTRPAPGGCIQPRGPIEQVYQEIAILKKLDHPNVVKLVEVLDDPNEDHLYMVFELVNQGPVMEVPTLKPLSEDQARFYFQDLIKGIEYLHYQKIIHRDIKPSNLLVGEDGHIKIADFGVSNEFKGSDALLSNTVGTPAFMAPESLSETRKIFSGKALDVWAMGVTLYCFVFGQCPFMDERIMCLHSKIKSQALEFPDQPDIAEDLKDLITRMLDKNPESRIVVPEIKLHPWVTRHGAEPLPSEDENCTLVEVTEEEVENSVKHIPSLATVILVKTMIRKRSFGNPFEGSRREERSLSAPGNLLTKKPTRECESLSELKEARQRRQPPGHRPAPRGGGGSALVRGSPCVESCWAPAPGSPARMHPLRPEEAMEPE
Summary of the method: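 Robotic radiometric panel assay, 30 min at room temperature (21 °C), with 10 mM magnesium acetate. […] Compound at 1 or 10 µM. Residual activity expressed relative to compound-free control; triplicate average ± S.D.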

[2] = target: Ephrin type-A receptor 2 (Homo sapiens) (UniProt P29317); assay: Inhibition of recombinant human N-terminal GST-tagged EPHA2 (591 to 976 residues) expressed in Escherichia coli assessed as remaining activity at 1 uM using Poly (Glu,Tyr) as substrate incubated for 30 mins in presence of [gamma-33P]ATP by filter binding method relative to control
Ephrin type-A receptor 2 (Homo sapiens), sequence (P29317 whole entry, the tested form may be a part): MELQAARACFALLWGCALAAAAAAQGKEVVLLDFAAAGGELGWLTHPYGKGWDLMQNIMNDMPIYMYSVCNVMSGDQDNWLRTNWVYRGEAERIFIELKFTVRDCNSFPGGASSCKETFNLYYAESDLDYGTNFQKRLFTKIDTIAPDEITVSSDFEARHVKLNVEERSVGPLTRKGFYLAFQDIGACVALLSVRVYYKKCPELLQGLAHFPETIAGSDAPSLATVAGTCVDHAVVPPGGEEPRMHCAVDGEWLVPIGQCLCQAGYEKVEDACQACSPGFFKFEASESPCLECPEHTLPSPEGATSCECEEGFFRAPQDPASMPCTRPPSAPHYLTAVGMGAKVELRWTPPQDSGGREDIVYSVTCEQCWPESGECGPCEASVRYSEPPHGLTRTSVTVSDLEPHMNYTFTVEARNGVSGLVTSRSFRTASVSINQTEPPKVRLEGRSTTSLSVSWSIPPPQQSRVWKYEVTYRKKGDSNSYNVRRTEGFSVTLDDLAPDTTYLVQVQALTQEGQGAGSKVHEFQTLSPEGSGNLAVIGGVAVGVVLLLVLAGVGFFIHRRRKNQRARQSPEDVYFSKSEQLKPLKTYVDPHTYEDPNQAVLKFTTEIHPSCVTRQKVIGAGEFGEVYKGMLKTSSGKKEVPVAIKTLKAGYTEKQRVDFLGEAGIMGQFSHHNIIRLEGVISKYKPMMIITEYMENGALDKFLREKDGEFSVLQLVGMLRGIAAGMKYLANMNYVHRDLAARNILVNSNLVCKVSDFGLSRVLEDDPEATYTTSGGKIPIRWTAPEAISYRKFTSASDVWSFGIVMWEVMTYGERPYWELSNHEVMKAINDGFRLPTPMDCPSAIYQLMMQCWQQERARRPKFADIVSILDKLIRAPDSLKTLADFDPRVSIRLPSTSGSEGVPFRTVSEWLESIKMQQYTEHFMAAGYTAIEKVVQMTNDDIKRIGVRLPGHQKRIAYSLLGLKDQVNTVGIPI
Summary of the method: (§1)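 Run robotically for 30 min at 21 °C under linear conditions. Compound at 1 or 10 µM. Percentage activity remaining versus control without compound, triplicate mean ± S.D.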

[3] = target: Mitogen-activated protein kinase 3 (Homo sapiens) (UniProt P27361); assay: Inhibition of recombinant human N-terminal GST-tagged ERK1 (2 to 379 residues) expressed in Escherichia coli assessed as remaining activity at 1 uM using MBP as substrate incubated for 30 mins in presence of [gamma-33P]ATP by filter binding method relative to control
Mitogen-activated protein kinase 3 (Homo sapiens), sequence (P27361 whole entry, the tested form may be a part): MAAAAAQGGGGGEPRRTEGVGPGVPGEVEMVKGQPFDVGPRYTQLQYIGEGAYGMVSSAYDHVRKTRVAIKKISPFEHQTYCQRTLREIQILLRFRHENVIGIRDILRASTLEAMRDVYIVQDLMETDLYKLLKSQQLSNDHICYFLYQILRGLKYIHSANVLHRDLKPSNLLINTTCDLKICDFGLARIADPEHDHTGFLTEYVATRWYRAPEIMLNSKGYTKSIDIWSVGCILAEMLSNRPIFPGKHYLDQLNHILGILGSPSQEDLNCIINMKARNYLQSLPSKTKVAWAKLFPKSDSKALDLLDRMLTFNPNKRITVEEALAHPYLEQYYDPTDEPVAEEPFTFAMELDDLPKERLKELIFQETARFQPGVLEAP
Summary of the method: (§2)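 Kinase panel run robotically at 21 °C for 30 min, linear in time and enzyme. […] Compound tested at 1 or 10 µM. Activity given as percentage of incubations without compound, mean of triplicates ± S.D.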

[4] = target: Insulin-like growth factor 1 receptor (Homo sapiens) (UniProt P08069); assay: Inhibition of recombinant human N-terminal His6-tagged IGF1R (954 to 1367 residues) expressed in baculovirus infected Sf21 cells assessed as remaining activity at 1 uM using KKKSPGEYVNIEFG as substrate incubated for 30 mins in presence of [gamma-33P]ATP by filter binding method relative to control
Summary of the method: (§3)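 Radiometric kinase panel run robotically at room temperature (21 °C) for 30 min, linear in time and enzyme. […] Activity is expressed as percent of control without compound, from triplicate determinations ± S.D.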

[5] = target: MAP kinase-interacting serine/threonine-protein kinase 1 (Homo sapiens) (UniProt Q9BUB5); assay: Inhibition of recombinant human N-terminal GST-tagged C-terminal His6-tagged MNK1 (2 to 424 residues) expressed in Escherichia coli assessed as remaining activity at 1 uM using eIF4E as substrate incubated for 30 mins in presence of [gamma-33P]ATP by filter binding method relative to control
MAP kinase-interacting serine/threonine-protein kinase 1 (Homo sapiens), sequence (Q9BUB5 whole entry, looked up, the tested form may be a part): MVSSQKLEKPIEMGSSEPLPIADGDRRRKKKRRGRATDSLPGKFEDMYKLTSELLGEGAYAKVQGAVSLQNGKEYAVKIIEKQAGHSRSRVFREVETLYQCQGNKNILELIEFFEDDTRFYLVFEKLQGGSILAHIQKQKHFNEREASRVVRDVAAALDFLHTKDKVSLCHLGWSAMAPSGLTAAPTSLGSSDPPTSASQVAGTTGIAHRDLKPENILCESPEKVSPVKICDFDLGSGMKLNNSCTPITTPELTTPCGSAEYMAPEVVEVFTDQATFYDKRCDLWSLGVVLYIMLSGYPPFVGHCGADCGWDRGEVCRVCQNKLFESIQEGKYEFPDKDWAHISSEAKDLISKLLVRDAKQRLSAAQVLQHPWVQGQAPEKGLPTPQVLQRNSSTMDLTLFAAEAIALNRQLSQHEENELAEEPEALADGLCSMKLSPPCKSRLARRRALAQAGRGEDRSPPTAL

[6] = target: Serine/threonine-protein kinase pim-2 (Homo sapiens) (UniProt Q9P1W9); assay: Inhibition of recombinant human N-terminal GST-tagged PIM2 (2 to 334 residues) expressed in Escherichia coli assessed as remaining activity at 1 uM using RSRHSSYPAGT as substrate incubated for 30 mins in presence of [gamma-33P]ATP by filter binding method relative to control; summary of the method: as §3
Serine/threonine-protein kinase pim-2 (Homo sapiens), sequence (Q9P1W9 whole entry, looked up, the tested form may be a part): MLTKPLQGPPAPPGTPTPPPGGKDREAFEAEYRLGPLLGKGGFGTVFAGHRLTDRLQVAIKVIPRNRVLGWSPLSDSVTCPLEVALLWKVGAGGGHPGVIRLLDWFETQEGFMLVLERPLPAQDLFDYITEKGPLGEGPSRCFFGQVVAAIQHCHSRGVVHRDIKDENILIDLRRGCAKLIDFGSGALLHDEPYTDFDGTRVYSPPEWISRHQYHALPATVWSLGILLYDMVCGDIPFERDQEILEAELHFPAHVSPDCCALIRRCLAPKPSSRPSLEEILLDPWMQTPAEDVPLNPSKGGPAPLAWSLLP

[7] = system: Serine/threonine-protein kinase Sgk1 (Homo sapiens), O00141 [S422D]; assay: Inhibition of recombinant human His6-tagged SGK1 S422D mutant (60 to 431 residues) expressed in baculovirus infected Sf21 cells assessed as remaining activity at 1 uM using GRPRTSSFAEGKK as substrate incubated for 30 mins in presence of [gamma-33P]ATP by filter binding method relative to control
Serine/threonine-protein kinase Sgk1 (Homo sapiens), O00141 [S422D], sequence (O00141 whole entry S422D, the tested form may be a part): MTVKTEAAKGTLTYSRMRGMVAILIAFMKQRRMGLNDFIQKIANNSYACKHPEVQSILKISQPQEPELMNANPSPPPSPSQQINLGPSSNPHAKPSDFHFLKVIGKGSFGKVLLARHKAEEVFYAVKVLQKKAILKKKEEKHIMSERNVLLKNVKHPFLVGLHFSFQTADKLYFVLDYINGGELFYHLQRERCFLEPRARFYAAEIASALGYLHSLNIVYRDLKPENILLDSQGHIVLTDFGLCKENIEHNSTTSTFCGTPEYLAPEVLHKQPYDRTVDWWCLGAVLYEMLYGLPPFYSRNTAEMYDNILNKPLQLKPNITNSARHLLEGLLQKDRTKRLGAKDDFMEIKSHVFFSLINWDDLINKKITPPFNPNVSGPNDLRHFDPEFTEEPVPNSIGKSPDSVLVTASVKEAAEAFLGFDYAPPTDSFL
Summary of the method: (§4)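 Incubations ran robotically for 30 min at room temperature (21 °C) under linear conditions. Results are percent activity remaining versus controls without compound, as the mean of triplicates ± S.D.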

[8] = target: Tyrosine-protein kinase CSK (Homo sapiens) (UniProt P41240); assay: Inhibition of recombinant human N-terminal GST-tagged CSK (1 to 450 residues) expressed in Escherichia coli assessed as remaining activity at 10 uM Cdc2 peptide as substrate incubated for 30 mins in presence of [gamma-33P]ATP by filter binding method relative to control; summary of the method: as §4
Tyrosine-protein kinase CSK (Homo sapiens), sequence (P41240 2-450 limits assumed): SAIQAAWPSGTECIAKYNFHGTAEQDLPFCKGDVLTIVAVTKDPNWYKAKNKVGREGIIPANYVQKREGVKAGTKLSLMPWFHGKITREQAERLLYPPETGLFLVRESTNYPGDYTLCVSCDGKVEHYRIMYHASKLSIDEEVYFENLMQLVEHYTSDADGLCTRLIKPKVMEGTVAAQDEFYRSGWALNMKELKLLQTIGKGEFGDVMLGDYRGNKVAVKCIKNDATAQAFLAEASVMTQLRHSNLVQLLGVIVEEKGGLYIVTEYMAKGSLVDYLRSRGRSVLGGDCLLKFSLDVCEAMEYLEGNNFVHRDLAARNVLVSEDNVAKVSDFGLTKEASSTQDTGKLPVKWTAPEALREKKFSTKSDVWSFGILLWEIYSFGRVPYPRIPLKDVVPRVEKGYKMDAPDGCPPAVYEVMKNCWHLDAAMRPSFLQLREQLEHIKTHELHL

[9] = target: Ephrin type-A receptor 2 (Homo sapiens) (UniProt P29317); assay: Inhibition of recombinant human N-terminal GST-tagged EPHA2 (591 to 976 residues) expressed in Escherichia coli assessed as remaining activity at 10 uM using Poly (Glu,Tyr) as substrate incubated for 30 mins in presence of [gamma-33P]ATP by filter binding method relative to control; summary of the method: as §1
[10] = target: Serine/threonine-protein kinase 26 (Homo sapiens) (UniProt Q9P289); assay: Inhibition of recombinant human N-terminal His6-tagged MST4 (1 to 416 residues) expressed in baculovirus infected Sf21 cells assessed as remaining activity at 10 uM using MBP as substrate incubated for 30 mins in presence of [gamma-33P]ATP by filter binding method relative to control
Serine/threonine-protein kinase 26 (Homo sapiens), sequence (Q9P289 2-416 limits assumed): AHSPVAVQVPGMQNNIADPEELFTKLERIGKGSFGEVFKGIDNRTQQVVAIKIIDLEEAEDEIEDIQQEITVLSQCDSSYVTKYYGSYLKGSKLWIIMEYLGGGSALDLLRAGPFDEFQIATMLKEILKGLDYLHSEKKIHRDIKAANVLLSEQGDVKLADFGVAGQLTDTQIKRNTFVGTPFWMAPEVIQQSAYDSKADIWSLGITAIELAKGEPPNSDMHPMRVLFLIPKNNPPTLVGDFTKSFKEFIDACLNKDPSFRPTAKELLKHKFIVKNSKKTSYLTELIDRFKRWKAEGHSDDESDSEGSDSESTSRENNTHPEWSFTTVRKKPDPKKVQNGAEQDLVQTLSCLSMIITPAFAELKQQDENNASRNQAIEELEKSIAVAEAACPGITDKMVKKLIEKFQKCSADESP

[11] = target: Serine/threonine-protein kinase Nek2 (Homo sapiens) (UniProt P51955); assay: Inhibition of recombinant human N-terminal His6-tagged NEK2A (1 to 445 residues) expressed in baculovirus infected Sf21 cells assessed as remaining activity at 10 uM using RFRRSRRMI as substrate incubated for 30 mins in presence of [gamma-33P]ATP by filter binding method relative to control
[12] = target: Phosphorylase b kinase gamma catalytic chain, skeletal muscle/heart isoform (Homo sapiens) (UniProt Q16816); assay: Inhibition of recombinant human N-terminal GST-tagged PHKgamma1 (2 to 297 residues) expressed in Escherichia coli assessed as remaining activity at 10 uM using phosphorylase b peptide as substrate incubated for 30 mins in presence of [gamma-33P]ATP by filter binding method relative to control
Phosphorylase b kinase gamma catalytic chain, skeletal muscle/heart isoform (Homo sapiens), sequence (Q16816 whole entry, looked up, the tested form may be a part, canonical isoform): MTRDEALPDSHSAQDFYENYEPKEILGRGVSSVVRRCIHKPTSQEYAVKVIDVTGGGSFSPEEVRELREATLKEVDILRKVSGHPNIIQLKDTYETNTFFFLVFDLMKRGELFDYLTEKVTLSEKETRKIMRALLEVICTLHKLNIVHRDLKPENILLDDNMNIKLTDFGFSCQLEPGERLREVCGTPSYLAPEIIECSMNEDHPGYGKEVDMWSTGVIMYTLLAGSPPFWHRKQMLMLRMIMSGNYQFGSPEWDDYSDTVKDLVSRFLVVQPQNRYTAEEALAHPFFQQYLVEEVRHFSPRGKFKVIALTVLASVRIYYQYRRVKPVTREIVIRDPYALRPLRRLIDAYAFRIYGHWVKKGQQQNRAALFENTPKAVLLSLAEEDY
Summary of the method: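 Incubation was 30 min at room temperature (21 °C) under conditions linear with time and enzyme amount. Activity is reported as percent of control lacking compound, triplicate mean ± S.D.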

[13] = target: Dual specificity mitogen-activated protein kinase kinase 1 (Homo sapiens) (UniProt Q02750); assay: Inhibition of recombinant human MKK1 (2 to 393 residues) expressed in Escherichia coli at 10 uM using MBP as substrate incubated for 30 mins in presence of [gamma-33P]ATP by filter binding method relative to control; summary of the method: as §2
Dual specificity mitogen-activated protein kinase kinase 1 (Homo sapiens), sequence (Q02750 whole entry, the tested form may be a part): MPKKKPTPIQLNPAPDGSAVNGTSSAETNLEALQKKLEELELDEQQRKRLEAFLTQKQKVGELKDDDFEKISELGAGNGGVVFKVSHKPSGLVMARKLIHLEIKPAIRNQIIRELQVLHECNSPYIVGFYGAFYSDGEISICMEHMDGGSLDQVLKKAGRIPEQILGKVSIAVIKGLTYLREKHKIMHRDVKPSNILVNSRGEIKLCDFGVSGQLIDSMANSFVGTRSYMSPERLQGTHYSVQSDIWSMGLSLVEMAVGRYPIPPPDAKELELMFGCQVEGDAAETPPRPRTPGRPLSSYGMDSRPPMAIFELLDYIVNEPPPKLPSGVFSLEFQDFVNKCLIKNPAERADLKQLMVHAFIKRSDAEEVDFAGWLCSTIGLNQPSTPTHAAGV

MEF = assay: Induction of cell cycle arrest in mLST8 knockout MEF cells assessed as accumulation at G2 phase at 3 uM incubated for 1 to 3 days by propidium iodide staining based flow cytometric analysis (reference value: 14.1 +/- 0.69%); assay type: toxicity; settings: mouse, time 1-3 day
mTORC1 (Homo sapiens) = mTORC1 (Homo sapiens) (UniProt P42345+Q8N122+Q9BVC4); settings: HEK293, dose 30-1000 nM, time 30.0 min
mTORC2 (Homo sapiens) [14] = target: T1, mTORC2 (Homo sapiens) (UniProt P42345+Q6R327+Q9BVC4+Q9BPZ7); settings: HEK293, dose 30-1000 nM, time 30.0 min
mTORC2 (Homo sapiens) [15] = target: T1, mTORC2 (Homo sapiens); settings: HEK293, dose 30-1000 nM, time 30.0 min; remark: listed apart in the source

## COc1ccc(-c2ccc3c(N4CCOCC4)nc(N4C[C@@H](C)O[C@@H](C)C4)nc3n2)cc1CO [Ku-0063794]
[1]
  Activity: 94%
[2]
  Activity: 108%
[3]
  Activity: 102%
[4]
  Activity: 117%
[5]
  Activity: 111%
[6]
  Activity: 86%
[7]
  Activity: 76%
[8]
  Activity: 99%
[9]
  Activity: 96%
[10]
  Activity: 86%
[11]
  Activity: 86%
[12]
  Activity: 116%
[13]
  inhibition: 55%
MEF
  Activity: 13.3%
mTORC1 (Homo sapiens)
  inhibition: Active
mTORC2 (Homo sapiens) [14]
  inhibition: Dose-Dependent Effect
mTORC2 (Homo sapiens) [15]
  inhibition: Dose-Dependent Effect
